The labels stand for the following.
B1: tRNA (parent)
chain: GUUCCGUUGGCGUAAUGGUAACGCGUCUCCCUCCUAAGGAGAAGACUGCGGGUUCGAGUCCCGUACGGAACG

This sample holds only a part of the variants without activity. A value given as a limit tells only on which side of the number the result lay.

The data set covers variants of B1. Briefly: yeast fitness relative to wild type (ratio to wild type); higher = fitter; tRNA-Arg(CCU), competitive growth, 37 C, YPD. The gist of the method: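 For this measurement, the tRNA-Arg(CCU) gene was varied by chemical synthesis at a 3% per-site mutation rate across 69 sites, and each variant was placed at the native genomic locus in Saccharomyces cerevisiae. The pooled strains went through a 24-hour competition in YPD at 37°C in six parallel replicates, with amplicons from start and end populations read by 100-nucleotide paired-end sequencing. Darwinian fitness relative to wild type followed from the change in each genotype's frequency. Genotypes needed ≥ 100 starting reads, and estimates < 0.5 were set to 0.5.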
As to U19A A43U A70U, the yeast fitness came to 0.825.

As for U2G A36U G58A, the yeast fitness is at most 0.5.

For the variant A42U U59C, the yeast fitness came out at 1.01.

With G12C G63A, the yeast fitness came out at 0.81.

In the case of C4G U47A G68A, the yeast fitness was at most 0.5.

Consider G9A C27G C31U C46G G51C, for which the yeast fitness came out at 0.594.

Take G9U C24U U35A A40G C60A G67C: the yeast fitness is at most 0.5.

With A15U A20C U32G, the yeast fitness was at most 0.5.

Consider C4U G12A C27G C34A C49A C60G C61U, for which the yeast fitness is 0.522.

A40G G44A G63C: the yeast fitness is at most 0.5.

Consider C4U U19A C29U C33G C62A, for which the yeast fitness is at most 0.5.

As for C11U A14G A37C C49U, the yeast fitness is at most 0.5.

As for C31U U54G C55U, the yeast fitness was found to be 0.566.

Take C11U G41A A65U: the yeast fitness amounted to 0.515.

Consider C4A A36G G51C A65U, for which the yeast fitness is at most 0.5.

On to G6C C29G C60A, for which the yeast fitness was at most 0.5.

In the case of A42U C49A G56C A65G, the yeast fitness is at most 0.5.

G41C G50A: the yeast fitness came out at 0.703.

Regarding A36U A45U A57U, the yeast fitness was at most 0.5.

G17A G67A: the yeast fitness turned out to be 0.743.

Regarding C11U A42C G48A, the yeast fitness came to 0.566.

As to A20U U35A G38A, the yeast fitness stood at 0.613.

Turning to A36G G56A, the yeast fitness is 1.01.

Consider C24G A43G U47A, for which the yeast fitness was at most 0.5.

In the case of G38C G41C A65G, the yeast fitness turned out to be 0.597.

In the case of A37U A42G A69U, the yeast fitness is at most 0.5.

Take U7A C49U U59C C62G: the yeast fitness was at most 0.5.

On to U8C A15U G25A C34G U54A A65U, for which the yeast fitness was determined as 0.541.

On to A15U A57U, for which the yeast fitness came out at 0.666.

With G18A C61U, the yeast fitness is 0.696.

As to U8A A43U C49U C55A, the yeast fitness was at most 0.5.

Consider G9A A36C G38A, for which the yeast fitness is at most 0.5.

On to C4G G9A G50C G67A, for which the yeast fitness is at most 0.5.

Consider C24U C31U U54A, for which the yeast fitness is at most 0.5.

Turning to G25A A45C, the yeast fitness is 0.957.

A14U C34G C61A: the yeast fitness was at most 0.5.

As to A21U A43C, the yeast fitness was found to be 0.974.

For C24A A40G C61U, the yeast fitness was at most 0.5.

For U32A C33A A43U C62U, the yeast fitness was at most 0.5.

Consider G6C C30A A42C, for which the yeast fitness was determined as 0.546.

Take U3G A14C: the yeast fitness was 0.773.

Take U7C C11G C30G C33A A57C C61A: the yeast fitness was at most 0.5.

Take U16A C34U U47C A57U: the yeast fitness is at most 0.5.

Regarding U8A G41C C62U A65U, the yeast fitness was at most 0.5.

For C4A C29G G38C, the yeast fitness was at most 0.5.

Turning to U19A C27U C29U, the yeast fitness amounted to 0.697.

Take C5U A45C G58C: the yeast fitness worked out at 0.977.

With U47G G56A, the yeast fitness worked out at 0.646.

With C30U G38C A40G, the yeast fitness came out at 0.569.

As to C5U G9A A20G, the yeast fitness was found to be 0.663.

On to C5U G12C U28A, for which the yeast fitness came out at 0.545.

As to U3A C24U C30U, the yeast fitness was at most 0.5.

In the case of C33G G38C, the yeast fitness stood at 0.548.

As for A14C C27A A37G G51C, the yeast fitness was 0.615.

Consider G6C C11G C22U, for which the yeast fitness turned out to be 0.606.

For the variant C11U C27U C31U A36C G44C A45G G56C A70U, the yeast fitness was at most 0.5.

U28A U32C: the yeast fitness amounted to 0.833.

With C5U U35C A45U C61G, the yeast fitness was at most 0.5.

With C22U C31G, the yeast fitness is 0.834.

Take C4U U26A A37G C66G: the yeast fitness is at most 0.5.

Regarding A20U C24U C30A C46G G48A, the yeast fitness is at most 0.5.

In the case of C5G G56C A65C, the yeast fitness came out at 0.549.

For the variant U2C C4A U13C C29U U47A G52A C62U, the yeast fitness was at most 0.5.

For the variant C34G G39A G50C, the yeast fitness is at most 0.5.

As for G6A G25A A69U, the yeast fitness came to 0.68.

Take G10C C31A: the yeast fitness is 0.577.

Take C27G A45U C55A G56A: the yeast fitness was at most 0.5.

As for C27U A36G G50A G58A A69C, the yeast fitness was at most 0.5.

With C5U C11U A21U, the yeast fitness was found to be 0.696.

Take C5U A20G C49G G52A A57C: the yeast fitness was at most 0.5.

Take C5U G56C: the yeast fitness came to 0.651.

As to G6C C31G C33G U47C G51A, the yeast fitness is at most 0.5.

Turning to C29U C49G G58C, the yeast fitness is at most 0.5.

For U3G A14G G39C, the yeast fitness was at most 0.5.

Turning to G6A C22U A42C G52A G56C, the yeast fitness was at most 0.5.

For U2C C60A, the yeast fitness turned out to be 0.66.

On to C5G C27G A57C, for which the yeast fitness is at most 0.5.

With U2C A20G C62U, the yeast fitness was 0.599.

For the variant C30G C34G A40C C66A A69C, the yeast fitness came out at 0.527.

In the case of A43G G67A, the yeast fitness came out at 0.864.

In the case of G6C G51C A57G C61U A65C, the yeast fitness is at most 0.5.

For the variant C31G C55G U64C, the yeast fitness was at most 0.5.

Turning to U3A C30U A42G, the yeast fitness came to 0.757.

In the case of G18C C30U C31U G48A, the yeast fitness is at most 0.5.

In the case of C4A A14C A21C C22U C24U C29U U53C, the yeast fitness stood at 0.568.

For G6C G18C C22U C34G A36U A57C C66U, the yeast fitness was at most 0.5.

As to G6A C31U C46A A57U C60U, the yeast fitness is at most 0.5.

For the variant U3G C11U C55G, the yeast fitness was at most 0.5.

As to G18C C22U, the yeast fitness amounted to 0.558.

As to U35C U54G, the yeast fitness was 0.552.

For the variant C4A U26C A65C, the yeast fitness was at most 0.5.

Regarding C30G A36U C49G U53C G58C G67A A70U, the yeast fitness is at most 0.5.

Take C5A C33U G50A G52C A65C: the yeast fitness was at most 0.5.

Consider A45G C61A A70G, for which the yeast fitness stood at 0.55.

Take G6C U13G G18A C55G: the yeast fitness was at most 0.5.

With U13G A45U, the yeast fitness is 0.964.

As for U8G G25C A36G G48A C60A, the yeast fitness is at most 0.5.

Turning to G41A G51A C60G A65G, the yeast fitness is at most 0.5.

In the case of C4G A21C C27A U28G, the yeast fitness was 0.614.

On to C11U C46U G56C A69U, for which the yeast fitness is at most 0.5.

A21U C33G: the yeast fitness was 0.731.

As for C11A C24U C31U G67A, the yeast fitness is at most 0.5.

For the variant A20U C31U, the yeast fitness stood at 0.926.

On to C4U C22U C31U A57U, for which the yeast fitness was at most 0.5.

For A40U G63C U64C, the yeast fitness is 0.53.

Regarding G9A C31G G56C, the yeast fitness was found to be 0.753.

With C30G G63A, the yeast fitness turned out to be 0.641.

In the case of A14G C22G U35C A57C, the yeast fitness is at most 0.5.

Turning to C24U G51A, the yeast fitness amounted to 0.675.

Regarding U7A A20C G50A, the yeast fitness was at most 0.5.

Consider C11G U26A C27A C29G C46A G50A U59G, for which the yeast fitness came to 0.73.

Regarding U28A C33G, the yeast fitness is 0.618.

Regarding C5U G25C A42U C62G, the yeast fitness was at most 0.5.

In the case of U2G A14C C27U U35A A57G C66U, the yeast fitness was at most 0.5.

Take C4U G41A A42C: the yeast fitness is at most 0.5.

Regarding G41C C60G G68A, the yeast fitness is at most 0.5.

As to C22G U47A, the yeast fitness worked out at 0.754.

As for U7A A70U, the yeast fitness came to 0.689.

Consider G10A A36U, for which the yeast fitness was 0.596.

With U13C A43U A69C, the yeast fitness came out at 0.766.

Regarding U3G C5U G39A C49U, the yeast fitness was at most 0.5.

As to A40C G56A G58C, the yeast fitness came out at 0.598.

Take C4G G9A G10C C29A A37G G50U U59G: the yeast fitness was at most 0.5.

For A20C C34A A37G C46A G63C A69C, the yeast fitness is at most 0.5.

In the case of C31A C33G A42C G48A U54A A69C, the yeast fitness is at most 0.5.

For the variant A20G G25A C33U G39A A57G U59C, the yeast fitness was at most 0.5.

Take A14G A36U C46A: the yeast fitness was 0.576.

As to C31A G39A, the yeast fitness was 0.777.

Regarding U7A G10C C30G C34U, the yeast fitness was at most 0.5.

Turning to U16A G23C C29U G58A, the yeast fitness was at most 0.5.

With G10A C22G G58C, the yeast fitness was at most 0.5.

As for C11G A15C C24U A43U C66U, the yeast fitness was at most 0.5.

For U28G C31U A70U, the yeast fitness came out at 0.543.

On to U7C C30A U54A A57C, for which the yeast fitness is at most 0.5.

As for A37C G39C G50C, the yeast fitness is at most 0.5.

With A14C A21U A40G A65C, the yeast fitness worked out at 0.621.

As for G9A C11U U47G C62G A69C, the yeast fitness is at most 0.5.

Consider A36G A40U, for which the yeast fitness was found to be 0.938.

On to U28A C31U C34U, for which the yeast fitness is at most 0.5.

In the case of A21U U54A, the yeast fitness came out at 0.533.

With A20C A37C A43G U54A, the yeast fitness was at most 0.5.

Consider C22A C24G G52A G67C G68A, for which the yeast fitness was at most 0.5.

On to C55A G58C C66G, for which the yeast fitness turned out to be 0.623.

Turning to U3C G9A C30A G67U, the yeast fitness is at most 0.5.

In the case of A40C C61A A65U, the yeast fitness amounted to 0.625.

Regarding C49U G56U, the yeast fitness was 0.677.

For C22A G48A C49U G50A G51C A70C, the yeast fitness is at most 0.5.

G48A: the yeast fitness was 0.982.

As for C5U A14G G68C, the yeast fitness came to 0.57.

For U19A A20G C29A A40C G50C, the yeast fitness is at most 0.5.

For the variant A15U G48C G67C, the yeast fitness is at most 0.5.

Regarding G12C A45G, the yeast fitness was found to be 0.684.

Consider U7A A20G G23A A40G U47C A70C, for which the yeast fitness was at most 0.5.

In the case of G17C C49U C61G C66U, the yeast fitness is at most 0.5.

As to U2A U16C C30A, the yeast fitness amounted to 0.558.

Turning to G6A C31A, the yeast fitness was 0.819.

Turning to U3A A15G U19A G41A, the yeast fitness is at most 0.5.

On to A14C C31U G58A C62U, for which the yeast fitness came to 0.609.

Turning to U47C C49U, the yeast fitness is 0.987.

For the variant C5A U16C C33U G63C, the yeast fitness was at most 0.5.

Regarding C11A U16C U32G C49G C55A, the yeast fitness amounted to 0.546.

Consider C4G G38C G63A G68C A69G, for which the yeast fitness was at most 0.5.

For the variant G17A A20U C24U A65U, the yeast fitness is at most 0.5.

Take C31A C46A A65U: the yeast fitness is at most 0.5.

For C33U C60G, the yeast fitness amounted to 0.607.

With C11G U19A A21G C27U G39C C60A, the yeast fitness was at most 0.5.

Regarding C5U C34A G39C G52A G58A, the yeast fitness was at most 0.5.

The values are drawn from the RNAGym collection of RNA variant scans (doi:10.1126/science.aae0568).
